Test results as given in ChEMBL document CHEMBL1145439, “Fluorine-18-labeled benzamide analogues for imaging the sigma2 receptor status of solid tumors with positron emission tomography” (J Med Chem, 2007).

Key:
EMT6 [1] = test: Biodistribution in tumor of mouse EMT6 tumor bearing BALB/c mouse at 10 to 20 uCi after 60 mins; assay type: ADME, organism-based; conditions: emt6, 1 h
Outline: (§1)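 EMT-6 cells (5×10^5 in 100 µL PBS) implanted s.c. in scapular region of female Balb/c mice (~2 months, 17-22 g); studied 7-10 days later at ~0.2 cm3 tumor. 18F tracer 10-20 µCi in 100-150 µL saline via tail vein; ≥4 mice per time point; tissue removed at sacrifice, weighed, gamma-counted; %ID/g calculated.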

Lung [2] = test: Biodistribution in lung of mouse EMT6 tumor bearing BALB/c mouse at 10 to 20 uCi after 30 mins; assay type: ADME, organism-based; conditions: in vivo, 0.5 h; outline: as §1
Liver [3] = test: Biodistribution in liver of mouse EMT6 tumor bearing BALB/c mouse at 10 to 20 uCi after 30 mins; assay type: ADME, organism-based; conditions: in vivo, 0.5 h; outline: as §1
Heart [4] = test: Biodistribution in heart of mouse EMT6 tumor bearing BALB/c mouse at 10 to 20 uCi after 60 mins; assay type: ADME, organism-based; conditions: in vivo, 1 h; outline: as §1
Muscle tissue [5] = test: Biodistribution in muscle of mouse EMT6 tumor bearing BALB/c mouse at 10 to 20 uCi after 120 mins; assay type: ADME, organism-based; conditions: in vivo, 2 h; outline: as §1
Brain [6] = test: Biodistribution in brain of EMT6 tumor bearing BALB/c mouse at 10 to 20 uCi after 60 mins; assay type: ADME, organism-based; conditions: in vivo, 1 h; outline: as §1
Brain [7] = test: Biodistribution in brain of mouse EMT6 tumor bearing BALB/c mouse at 10 to 20 uCi after 120 mins; assay type: ADME, organism-based; conditions: in vivo, 2 h; outline: as §1
Lung [8] = test: Biodistribution in lung of mouse EMT6 tumor bearing BALB/c mouse at 10 to 20 uCi after 5 mins; assay type: ADME, organism-based; conditions: in vivo; outline: as §1
Liver [9] = test: Biodistribution in liver of mouse EMT6 tumor bearing BALB/c mouse at 10 to 20 uCi after 60 mins; assay type: ADME, organism-based; conditions: in vivo, 1 h; outline: as §1
[10] = Tumor to fat ratio of the drug in mouse EMT6 tumor bearing BALB/c mouse at 10 to 20 uCi after 2 hrs; assay type: ADME
Outline: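 Tumor-bearing female Balb/c mice (EMT-6 s.c. allograft, ~0.2 cm3) given 10-20 µCi 18F tracer in saline i.v. via tail vein; ≥4 per group; killed 120 min later. Tissues weighed and gamma-counted; ratio = tumor %ID/g divided by that organ's %ID/g.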

Heart [11] = test: Biodistribution in heart of EMT6 tumor bearing BALB/c mouse at 10 to 20 uCi after 120 mins; assay type: ADME, organism-based; conditions: in vivo, 2 h; outline: as §1
Heart [12] = test: Biodistribution in heart of mouse EMT6 tumor bearing BALB/c mouse at 10 to 20 uCi after 5 mins; assay type: ADME, organism-based; conditions: in vivo; outline: as §1
Lung [13] = test: Biodistribution in lung of mouse EMT6 tumor bearing BALB/c mouse at 10 to 20 uCi after 120 mins; assay type: ADME, organism-based; conditions: in vivo, 2 h; outline: as §1
Blood [14] = test: Biodistribution in blood of mouse EMT6 tumor bearing BALB/c mouse at 10 to 20 uCi after 5 mins; assay type: ADME, organism-based; conditions: in vivo; outline: as §1
Muscle tissue [15] = test: Biodistribution in muscle of EMT6 tumor bearing BALB/c mouse at 10 to 20 uCi after 5 mins; assay type: ADME, organism-based; conditions: in vivo; outline: as §1
Bone [16] = test: Biodistribution in bone of mouse EMT6 tumor bearing BALB/c mouse at 10 to 20 uCi after 5 mins; assay type: ADME, organism-based, Bone element; conditions: in vivo; outline: as §1
Adipose tissue [17] = test: Biodistribution in fat of mouse EMT6 tumor bearing BALB/c mouse at 10 to 20 uCi after 30 mins; assay type: ADME, organism-based; conditions: in vivo, 0.5 h; outline: as §1
Muscle tissue [18] = test: Biodistribution in muscle of mouse EMT6 tumor bearing BALB/c mouse at 10 to 20 uCi after 60 mins; assay type: ADME, organism-based; conditions: in vivo, 1 h; outline: as §1
Heart [19] = test: Biodistribution in heart of mouse EMT6 tumor bearing BALB/c mouse at 10 to 20 uCi after 30 mins; assay type: ADME, organism-based; conditions: in vivo, 0.5 h; outline: as §1
Liver [20] = test: Biodistribution in liver of mouse EMT6 tumor bearing BALB/c mouse at 10 to 20 uCi after 5 mins; assay type: ADME, organism-based; conditions: in vivo; outline: as §1
EMT6 [21] = test: Biodistribution in tumor of mouse EMT6 tumor bearing BALB/c mouse at 10 to 20 uCi after 5 mins; assay type: ADME, organism-based; conditions: emt6, 5 min; outline: as §1
Liver [22] = test: Biodistribution in liver of mouse EMT6 tumor bearing BALB/c mouse at 10 to 20 uCi after 120 mins; assay type: ADME, organism-based; conditions: in vivo, 2 h; outline: as §1
EMT6 [23] = test: Biodistribution in tumor of EMT6 tumor bearing BALB/c mouse 10 to 20 uCi after 30 mins; assay type: ADME, organism-based; conditions: emt6, 0.5 h; outline: as §1
Muscle tissue [24] = test: Biodistribution in muscle of mouse EMT6 tumor bearing BALB/c mouse at 10 to 20 uCi after 30 mins; assay type: ADME, organism-based; conditions: in vivo, 0.5 h; outline: as §1
Kidney [25] = test: Biodistribution in kidney of mouse EMT6 tumor bearing BALB/c mouse at 10 to 20 uCi after 120 mins; assay type: ADME, organism-based; conditions: in vivo, 2 h; outline: as §1
[26] = Decrease in tumor to fat ratio of the drug in mouse EMT6 tumor bearing BALB/c mouse after 1 hr in presence of YUN-143; assay type: ADME; set-up: scale not given: the % may be the effect or the level left
Outline: (§2)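 Blocking: 18F tracer coinjected i.v. with 1 mg/kg cold YUN-143 (σ1/σ2 ligand) into EMT-6 tumor-bearing female Balb/c mice; sacrificed at 60 min; tumor/muscle and tumor/fat ratios from %ID/g of gamma-counted tissues.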

Kidney [27] = test: Biodistribution in kidney of mouse EMT6 tumor bearing BALB/c mouse at 10 to 20 uCi after 60 mins; assay type: ADME, organism-based; conditions: in vivo, 1 h; outline: as §1
EMT6 [28] = test: Biodistribution in tumor of mouse EMT6 tumor bearing BALB/c mouse at 10 to 20 uCi after 120 mins; assay type: ADME, organism-based; conditions: emt6, 2 h; outline: as §1
Bone [29] = test: Biodistribution in bone of mouse EMT6 tumor bearing BALB/c mouse at 10 to 20 uCi after 60 mins; assay type: ADME, organism-based, Bone element; conditions: in vivo, 1 h; outline: as §1
Adipose tissue [30] = test: Biodistribution in fat of mouse EMT6 tumor bearing BALB/c mouse at 10 to 20 uCi after 120 mins; assay type: ADME, organism-based; conditions: in vivo, 2 h; outline: as §1
Bone [31] = test: Biodistribution in bone of mouse EMT6 tumor bearing BALB/c mouse at 10 to 20 uCi after 30 mins; assay type: ADME, organism-based, Bone element; conditions: in vivo, 0.5 h; outline: as §1
Kidney [32] = test: Biodistribution in kidney of mouse EMT6 tumor bearing BALB/c mouse at 10 to 20 uCi after 30 mins; assay type: ADME, organism-based; conditions: in vivo, 0.5 h; outline: as §1
Brain [33] = test: Biodistribution in brain of EMT6 tumor bearing BALB/c mouse at 10 to 20 uCi after 30 mins; assay type: ADME, organism-based; conditions: in vivo, 0.5 h; outline: as §1
Bone [34] = test: Biodistribution in bone of mouse EMT6 tumor bearing BALB/c mouse at 10 to 20 uCi after 120 mins; assay type: ADME, organism-based, Bone element; conditions: in vivo, 2 h; outline: as §1
Brain [35] = test: Biodistribution in brain of EMT6 tumor bearing BALB/c mouse at 10 to 20 uCi after 5 mins; assay type: ADME, organism-based; conditions: in vivo; outline: as §1
Blood [36] = test: Biodistribution in blood of mouse EMT6 tumor bearing BALB/c mouse at 10 to 20 uCi after 120 mins; assay type: ADME, organism-based; conditions: in vivo, 2 h; outline: as §1
Blood [37] = test: Biodistribution in blood of mouse EMT6 tumor bearing BALB/c mouse at 10 to 20 uCi after 30 mins; assay type: ADME, organism-based; conditions: in vivo, 0.5 h; outline: as §1
[38] = Decrease in tumor to muscle ratio of the drug in mouse EMT6 tumor bearing BALB/c mouse after 1 hr in presence of YUN-143; assay type: ADME; set-up: scale not given: the % may be the effect or the level left; outline: as §2
Adipose tissue [39] = test: Biodistribution in fat of mouse EMT6 tumor bearing BALB/c mouse at 10 to 20 uCi after 60 mins; assay type: ADME, organism-based; conditions: in vivo, 1 h; outline: as §1
Blood [40] = test: Biodistribution in blood of mouse EMT6 tumor bearing BALB/c mouse at 10 to 20 uCi after 60 mins; assay type: ADME, organism-based; conditions: in vivo, 1 h; outline: as §1
Adipose tissue [41] = test: Biodistribution in fat of mouse EMT6 tumor bearing BALB/c mouse at 10 to 20 uCi after 5 mins; assay type: ADME, organism-based; conditions: in vivo; outline: as §1
Kidney [42] = test: Biodistribution in kidney of mouse EMT6 tumor bearing BALB/c mouse at 10 to 20 uCi after 5 mins; assay type: ADME, organism-based; conditions: in vivo; outline: as §1
Lung [43] = test: Biodistribution in lung of mouse EMT6 tumor bearing BALB/c mouse at 10 to 20 uCi after 60 mins; assay type: ADME, organism-based; conditions: in vivo, 1 h; outline: as §1

With `COc1cc2c(cc1OC)CN(CCCCNC(=O)c1cc(C)ccc1OCC[18F])CC2` the Drug uptake (EMT6 [1]) was 1.14 % ID/g, the Drug uptake (Lung [2]) was 2.36 % ID/g and the Drug uptake (Liver [3]) was 10.51 % ID/g. The Drug uptake (Heart [4]) was 0.55 % ID/g, the Drug uptake (Muscle tissue [5]) was 0.24 % ID/g and the Drug uptake (Brain [6]) was 0.18 % ID/g. For the same compound, the Drug uptake (Brain [7]) was 0.12 % ID/g, the Drug uptake (Lung [8]) was 10.26 % ID/g and the Drug uptake (Liver [9]) was 4.14 % ID/g. It also gave a Ratio [10] of 8, a Drug uptake (Heart [11]) of 0.27 % ID/g and a Drug uptake (Heart [12]) of 3.73 % ID/g. The Drug uptake (Lung [13]) was 0.43 % ID/g, the Drug uptake (Blood [14]) was 2.49 % ID/g and the Drug uptake (Muscle tissue [15]) was 1.86 % ID/g. The Drug uptake (Bone [16]) was 2.49 % ID/g, the Drug uptake (Adipose tissue [17]) was 0.59 % ID/g and the Drug uptake (Muscle tissue [18]) was 0.34 % ID/g. It also gave a Drug uptake (Heart [19]) of 1.15 % ID/g, a Drug uptake (Liver [20]) of 23.33 % ID/g and a Drug uptake (EMT6 [21]) of 3.67 % ID/g. For the same compound, the Drug uptake (Liver [22]) was 2.05 % ID/g, the Drug uptake (EMT6 [23]) was 2.54 % ID/g and the Drug uptake (Muscle tissue [24]) was 0.7 % ID/g. For the same compound, the Drug uptake (Kidney [25]) was 0.87 % ID/g, the Activity [26] was 50% and the Drug uptake (Kidney [27]) was 2.51 % ID/g. It also gave a Drug uptake (EMT6 [28]) of 0.64 % ID/g, a Drug uptake (Bone [29]) of 0.55 % ID/g and a Drug uptake (Adipose tissue [30]) of 0.08 % ID/g. The Drug uptake (Bone [31]) was 0.96 % ID/g, the Drug uptake (Kidney [32]) was 6.86 % ID/g and the Drug uptake (Brain [33]) was 0.27 % ID/g. The Drug uptake (Bone [34]) was 0.45 % ID/g, the Drug uptake (Brain [35]) was 0.76 % ID/g and the Drug uptake (Blood [36]) was 0.35 % ID/g. For the same compound, the Drug uptake (Blood [37]) was 1.16 % ID/g, the Activity [38] was 50% and the Drug uptake (Adipose tissue [39]) was 0.22 % ID/g. For the same compound, the Drug uptake (Blood [40]) was 0.56 % ID/g, the Drug uptake (Adipose tissue [41]) was 1.95 % ID/g and the Drug uptake (Kidney [42]) was 29.18 % ID/g. It also gave a Drug uptake (Lung [43]) of 0.88 % ID/g.
